# According to ChEMBL document CHEMBL1155485, “Pyrimidine ribonucleotides with enhanced selectivity as P2Y(6) receptor agonists: novel 4-alkyloxyimino, (S)-methanocarba, and 5'-triphosphate gamma-ester modifications” (J Med Chem, 2010):
# Assays:
# P2Y purinoceptor 6 [1] = molecular target: T1, P2Y purinoceptor 6 (Homo sapiens, UniProt Q15077); test: Agonist activity at human recombinant P2Y6 receptor expressed in human 1321N1 cells assessed as [3H]inositol phosphate production by scintillation proximity assay; type: functional, cell-based
# Method in brief: (§1)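 Stably transfected 1321N1 astrocytoma cells (human P2Y2, P2Y4 or P2Y6 receptor) seeded at 20,000 cells/well two days before assay; labelled 16 h with myo-[3H]inositol (1.0 μCi) in serum-free inositol-free DMEM. Agonist added in HEPES pH 7.3/HBSS with LiCl (50 mM, fivefold stock), 30 min at 37°C; stopped with ice-cold 50 mM formic acid. [3H]inositol phosphates read by SPA.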
# P2Y purinoceptor 4 = P2Y purinoceptor 4 (Homo sapiens, UniProt P51582); test: Agonist activity at human recombinant P2Y4 receptor expressed in human 1321N1 cells assessed as [3H]inositol phosphate production by scintillation proximity assay; type: functional, cell-based; method in brief: as §1
# P2Y purinoceptor 2 [2] = molecular target: T2, P2Y purinoceptor 2 (Homo sapiens, UniProt P41231); test: Agonist activity at human recombinant P2Y2 receptor expressed in human 1321N1 cells assessed as [3H]inositol phosphate production by scintillation proximity assay; type: functional, cell-based; method in brief: as §1
# [3] = Stability assessed as half life in aqueous acidic solution at pH 1.2 by HPLC; type: physicochemical; conditions: buffer
# Method in brief: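 Nucleotide (10 μL of 2 mg/mL aqueous stock) mixed with 90 μL of HCl/NaCl buffer pH 1.2 and held at 37°C. Aliquots taken at intervals were diluted tenfold in water or 5 mM TBAP and run on reverse-phase HPLC with a 5 mM TBAP–acetonitrile gradient. Half-life was derived from peak area.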
# P2Y purinoceptor 6 [4] = molecular target: T1, P2Y purinoceptor 6; test: Agonist activity at human recombinant P2Y6 receptor expressed in human 1321N1 cells assessed as [3H]inositol phosphate production up to 10 uM by scintillation proximity assay; type: functional, cell-based
# Method in brief: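 Human 1321N1 astrocytoma cells stably expressing the human P2Y2 or P2Y6 receptor, seeded at 20,000 cells/well two days before assay. Inositol lipids labelled for 16 h with 1.0 μCi myo-[3H]inositol in serum-free, inositol-free DMEM. Agonist added in HEPES pH 7.3/HBSS with LiCl, 30 min at 37°C. Stopped with ice-cold 50 mM formic acid; [3H]inositol phosphates counted by scintillation proximity assay. Triplicates.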
# [5] = Stability assessed as half life by HPLC in presence of human 1321N1 cell membranes; type: ADME, cell-based
# Method in brief: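 Nucleotide (10 μL of 2 mg/mL aqueous stock) mixed with 90 μL of astrocytoma cell membrane suspension in Dulbecco's PBS pH 7.4 (final protein 14.9 μg/mL), incubated at 37°C. At intervals, aliquots were diluted tenfold in water or 5 mM TBAP and analysed by reverse-phase HPLC (TBAP–acetonitrile gradient). Half-life was taken from peak area.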
# P2Y purinoceptor 2 [6] = molecular target: T2, P2Y purinoceptor 2; test: Agonist activity at human recombinant P2Y2 receptor expressed in human 1321N1 cells assessed as [3H]inositol phosphate production at 10 uM by scintillation proximity assay; type: functional, cell-based
# Homo sapiens [7] = species on record: Homo sapiens; test: Selectivity ratio of EC50 for human P2Y4 receptor to EC50 for human P2Y6 receptor
# Homo sapiens [8] = species on record: Homo sapiens; test: Selectivity ratio of EC50 for human P2Y2 receptor to EC50 for human P2Y6 receptor
# T1 sequence (Q15077 whole entry): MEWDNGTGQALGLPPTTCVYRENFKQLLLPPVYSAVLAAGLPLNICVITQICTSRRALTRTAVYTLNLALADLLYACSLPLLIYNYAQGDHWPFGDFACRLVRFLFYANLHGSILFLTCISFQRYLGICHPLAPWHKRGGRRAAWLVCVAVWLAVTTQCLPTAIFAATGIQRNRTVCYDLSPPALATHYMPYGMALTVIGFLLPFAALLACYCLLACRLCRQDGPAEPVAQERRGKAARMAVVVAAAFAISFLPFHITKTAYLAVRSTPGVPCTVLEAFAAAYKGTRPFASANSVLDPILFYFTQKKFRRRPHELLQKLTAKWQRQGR
# P2Y purinoceptor 4, sequence (P51582 whole entry): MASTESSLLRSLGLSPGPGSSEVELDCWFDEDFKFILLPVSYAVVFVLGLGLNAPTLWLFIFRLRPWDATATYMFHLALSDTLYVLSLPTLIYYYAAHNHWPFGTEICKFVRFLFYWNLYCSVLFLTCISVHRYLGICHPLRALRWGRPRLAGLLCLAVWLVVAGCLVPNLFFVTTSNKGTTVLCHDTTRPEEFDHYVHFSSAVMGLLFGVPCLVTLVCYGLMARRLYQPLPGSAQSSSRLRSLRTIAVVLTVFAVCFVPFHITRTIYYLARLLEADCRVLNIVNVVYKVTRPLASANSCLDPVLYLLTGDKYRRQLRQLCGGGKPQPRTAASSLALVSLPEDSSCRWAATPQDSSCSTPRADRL
# T2 sequence (P41231 whole entry): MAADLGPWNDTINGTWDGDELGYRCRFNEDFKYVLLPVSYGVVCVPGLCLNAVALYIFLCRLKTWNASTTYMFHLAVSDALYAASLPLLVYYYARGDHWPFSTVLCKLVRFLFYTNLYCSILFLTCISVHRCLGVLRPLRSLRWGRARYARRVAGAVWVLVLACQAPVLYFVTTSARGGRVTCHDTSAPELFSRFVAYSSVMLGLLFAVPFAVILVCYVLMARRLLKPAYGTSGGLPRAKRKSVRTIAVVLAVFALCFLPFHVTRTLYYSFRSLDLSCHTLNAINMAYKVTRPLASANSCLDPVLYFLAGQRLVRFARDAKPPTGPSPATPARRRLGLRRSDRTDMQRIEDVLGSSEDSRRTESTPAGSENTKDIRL
EC50 (P2Y purinoceptor 6 [1]) [nM],EC50 (P2Y purinoceptor 4) [nM],Structure (SMILES),EC50 (P2Y purinoceptor 2 [2]) [nM],t1/2 [3] [h],t1/2 [5] [h],other results
4690,–,O=c1[nH]c(=O)n([C@@H]2O[C@H](COP(=O)(O)OP(=O)(O)OP(=O)(O)O[C@H]3O[C@H](CO)[C@@H](O)[C@H](O)[C@H]3O)[C@@H](O)[C@H]2O)cc1I,–,–,–,–
63,560,CONc1ccn([C@@H]2O[C@H](COP(=O)(O)OP(=O)(O)OP(=O)(O)OC[C@H]3O[C@@H](n4ccc(NOC)nc4=O)[C@H](O)[C@@H]3O)[C@@H](O)[C@H]2O)c(=O)n1,2120,–,–,–
–,–,CO/N=c1/ccn([C@@H]2O[C@H](COP(=O)(O)CP(=O)(O)O)[C@@H](O)[C@H]2O)c(=O)[nH]1,–,–,–,Activity (P2Y purinoceptor 2 [6]): < 50%
–,–,O=c1ccn([C@@H]2O[C@H](COP(=O)(O)OP(=O)(O)OP(=O)(O)O)[C@@H](O)[C@H]2O)c(=O)[nH]1 [URIDINE TRIPHOSPHATE],–,23,31,–
80,50,CO/N=c1\ccn([C@@H]2O[C@H](COP(=O)(O)OP(=O)(O)OP(=O)(O)O)[C@@H](O)[C@H]2O)c(=O)[nH]1,50,–,–,–
–,180,CCO/N=c1/ccn([C@@H]2O[C@H](COP(=O)(O)OP(=O)(O)O)[C@@H](O)[C@H]2O)c(=O)[nH]1,280,–,–,–
180,–,CO/N=c1/ccn([C@@H]2O[C@H](COP(=O)(O)OP(=O)(O)OP(=O)(O)O[C@H]3O[C@H](CO)[C@@H](O)[C@H](O)[C@H]3O)[C@@H](O)[C@H]2O)c(=O)[nH]1,> 10000,–,–,Activity (P2Y purinoceptor 2 [6]): < 50%
130,–,O=c1[nH]c(=O)n([C@@H]2O[C@H](COP(=O)(O)CP(=O)(O)O)[C@@H](O)[C@H]2O)cc1I,–,–,–,–
> 10000,–,O=C(Cn1c(=O)ccn([C@@H]2O[C@H](COP(=O)(O)OP(=O)(O)OP(=O)(O)O[C@H]3O[C@H](CO)[C@@H](O)[C@H](O)[C@H]3O)[C@@H](O)[C@H]2O)c1=O)c1ccccc1,–,–,–,Activity (P2Y purinoceptor 6 [4]): < 50%
–,6230,CC(C)(C)O/N=c1/ccn([C@@H]2O[C@H](COP(=O)(O)OP(=O)(O)O)[C@@H](O)[C@H]2O)c(=O)[nH]1,3510,–,–,–
15,–,O=c1[nH]c(=O)n([C@@H]2O[C@H](COP(=O)(O)OP(=O)(O)O)[C@@H](O)[C@H]2O)cc1I,–,–,–,–
700,–,O=c1ccn([C@@H]2O[C@H](COP(=O)(O)CP(=O)(O)O)[C@@H](O)[C@H]2O)c(=O)[nH]1,–,–,–,–
1370,300,O=c1ccn([C@@]23C[C@H]2[C@H](COP(=O)(O)OP(=O)(O)OP(=O)(O)O)[C@@H](O)[C@H]3O)c(=O)[nH]1,80,–,–,–

Structure (SMILES),EC50 (P2Y purinoceptor 6 [1]) [nM],EC50 (P2Y purinoceptor 4) [nM],EC50 (P2Y purinoceptor 2 [2]) [nM],t1/2 [3] [h],t1/2 [5] [h],other results
CCN(CC)CC.O=c1ccn([C@@H]2O[C@H](COP(=O)(O)OP(=O)(O)OP(=O)(O)Oc3ccccc3)[C@@H](O)[C@H]2O)c(=O)[nH]1,2130,–,> 10000,164,43,Activity (P2Y purinoceptor 6 [4]): < 50%; Activity (P2Y purinoceptor 2 [6]): < 50%
CCN(CC)CC.O=c1[nH]/c(=N\OCc2ccccc2)ccn1[C@@H]1O[C@H](COP(=O)(O)OP(=O)(O)O)[C@@H](O)[C@H]1O,–,1150,2130,126,26,Ratio EC50 (Homo sapiens [7]): 44; Ratio EC50 (Homo sapiens [8]): 82
CCN(CC)CC.O=c1ccn([C@@H]2O[C@H](COP(=O)(O)CP(=O)(O)OP(=O)(O)OC[C@H]3O[C@@H](n4ccc(=O)[nH]c4=O)[C@H](O)[C@@H]3O)[C@@H](O)[C@H]2O)c(=O)[nH]1,1300,–,> 10000,34,62,–
CCN(CC)CC.O=c1ccn([C@@H]2O[C@H](COP(=O)(O)CP(=O)(O)OP(=O)(O)O[C@H]3O[C@H](CO)[C@@H](O)[C@H](O)[C@H]3O)[C@@H](O)[C@H]2O)c(=O)[nH]1,> 10000,–,–,2.8,19,Activity (P2Y purinoceptor 6 [4]): < 50%
CCN(CC)CC.O=c1ccn([C@@H]2O[C@H](COP(=O)(O)OP(=O)(O)OP(=O)(O)O[C@H]3O[C@H](CO)[C@@H](O)[C@H](O)[C@H]3O)[C@@H](O)[C@H]2O)c(=O)[nH]1,> 10000,–,–,5.1,29,Activity (P2Y purinoceptor 6 [4]): < 50%
CO/N=c1/ccn([C@@H]2O[C@H](COP(=O)(O)OP(=O)(O)OP(=O)(O)Oc3ccccc3)[C@@H](O)[C@H]2O)c(=O)[nH]1,3490,–,> 10000,–,–,Activity (P2Y purinoceptor 2 [6]): < 50%
CCN(CC)CC.CO/N=c1/ccn([C@@H]2O[C@H](COP(=O)(O)OP(=O)(O)O)[C@@H](O)[C@H]2O)c(=O)[nH]1,–,6450,3600,116,55,–
CCN(CC)CC.O=c1ccn([C@@H]2O[C@H](COP(=O)(O)OP(=O)(O)OP(=O)(O)OC3CCCCC3)[C@@H](O)[C@H]2O)c(=O)[nH]1,6990,–,2280,193,62,–
CCN(CC)CC.CO/N=c1/ccn([C@@H]2O[C@H](COP(=O)(O)OP(=O)(O)OP(=O)(O)OC[C@H]3O[C@@H](n4ccc(=O)[nH]c4=O)[C@H](O)[C@@H]3O)[C@@H](O)[C@H]2O)c(=O)[nH]1,12,790,170,120,23,Ratio EC50 (Homo sapiens [7]): 66; Ratio EC50 (Homo sapiens [8]): 14
